Assay results taken from ChEMBL document CHEMBL2424625, “Synthesis and structure-activity relationships of novel indazolyl glucocorticoid receptor partial agonists” (Bioorg Med Chem Lett, 2013).
pEC50, pKi: −log10 of the molar value. The source made the active and inactive calls. The rule behind the calls is not given here.

Assays:
Glucocorticoid receptor [1] = target: T1, Glucocorticoid receptor (Homo sapiens, UniProt P04150); assay: Transrepression activity at glucocorticoid receptor in human A549 cells assessed as inhibition of IL1beta-stimulated NFkappaB-dependent E-selectin transcription by luciferase reporter gene assay; type: cell-based
T1 sequence (P04150 whole entry): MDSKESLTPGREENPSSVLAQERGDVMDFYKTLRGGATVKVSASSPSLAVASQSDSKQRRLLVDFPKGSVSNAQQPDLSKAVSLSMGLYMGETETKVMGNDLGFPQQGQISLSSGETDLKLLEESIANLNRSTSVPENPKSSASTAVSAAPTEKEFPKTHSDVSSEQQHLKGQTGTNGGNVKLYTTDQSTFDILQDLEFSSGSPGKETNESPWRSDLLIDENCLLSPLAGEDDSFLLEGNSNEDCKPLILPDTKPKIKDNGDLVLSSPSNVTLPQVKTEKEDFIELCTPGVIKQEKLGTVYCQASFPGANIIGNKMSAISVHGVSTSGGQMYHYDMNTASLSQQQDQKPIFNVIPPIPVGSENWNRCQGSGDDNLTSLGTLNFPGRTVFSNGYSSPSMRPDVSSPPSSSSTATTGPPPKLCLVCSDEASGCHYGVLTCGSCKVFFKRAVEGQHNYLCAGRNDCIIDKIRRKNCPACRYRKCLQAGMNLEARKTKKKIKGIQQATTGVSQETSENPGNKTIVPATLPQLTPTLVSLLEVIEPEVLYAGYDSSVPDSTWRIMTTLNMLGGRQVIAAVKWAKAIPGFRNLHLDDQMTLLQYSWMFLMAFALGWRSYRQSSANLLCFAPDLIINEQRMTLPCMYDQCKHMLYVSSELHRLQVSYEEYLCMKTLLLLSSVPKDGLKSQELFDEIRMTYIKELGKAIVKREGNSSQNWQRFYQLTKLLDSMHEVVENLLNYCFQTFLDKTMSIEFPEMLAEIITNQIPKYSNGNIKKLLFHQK

[2] = target: T2, Glucocorticoid receptor (Homo sapiens) (UniProt P04150); assay: Transrepression activity at glucocorticoid receptor in human A549 cells assessed as inhibition of IL1beta-stimulated NFkappaB-dependent E-selectin transcription by luciferase reporter gene assay relative to dexamethasone; type: cell-based
T2 sequence (whole entry): T1 sequence (P04150 whole entry)
Procedure, shortened: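 In A549 lung epithelial cells, NFkB activity was induced with IL-1β (0.5 ng/ml). Inhibition was quantitated as decreased luciferase activity. […] Values are means of two or more experiments in triplicate.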

Glucocorticoid receptor [3] = target: T1, Glucocorticoid receptor; assay: Binding affinity to glucocorticoid receptor (unknown origin) by fluorescence assay
Glucocorticoid receptor [4] = target: T1, Glucocorticoid receptor; assay: Transrepression activity at glucocorticoid receptor in human A549 cells assessed as inhibition of PMA-stimulated AP1 response element by luciferase reporter gene assay; type: cell-based
[5] = target: T2, Glucocorticoid receptor (Homo sapiens); assay: Transrepression activity at glucocorticoid receptor in human A549 cells assessed as inhibition of PMA-stimulated AP1 response element by luciferase reporter gene assay relative to dexamethasone; type: cell-based
Procedure, shortened: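 Transrepression of AP-1 was run in A549 lung epithelial cells. […] Values are means of two or more experiments in triplicate.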

Glucocorticoid receptor [6] = target: T1, Glucocorticoid receptor; assay: Transactivation activity at glucocorticoid receptor ligand binding domain (unknown origin) expressed in human Hela cells co-expressing GAL4 DNA binding domain assessed as NP-1-stimulated GRE activation by luciferase reporter gene assay; type: cell-based
[7] = target: T2, Glucocorticoid receptor (Homo sapiens); assay: Transactivation activity at glucocorticoid receptor ligand binding domain (unknown origin) expressed in human Hela cells co-expressing GAL4 DNA binding domain assessed as NP-1-stimulated GRE activation by luciferase reporter gene assay relative to dexamethasone; type: cell-based
Procedure, shortened: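 HeLa line (NP-1) stably transfected with a GR-LBD chimera cloned into a GAL4 luciferase reporter was run in agonist mode. Direct GR-LBD activation was read as increased luciferase activity. […] Values are means of two or more experiments in triplicate.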

[8] = target: T2, Glucocorticoid receptor (Homo sapiens); assay: Partial agonist activity at glucocorticoid receptor (unknown origin) by fluorescence assay

| pEC50 (Glucocorticoid receptor [1]) | Efficacy [2] | pKi (Glucocorticoid receptor [3]) | pEC50 (Glucocorticoid receptor [4]) | Efficacy [5] | pEC50 (Glucocorticoid receptor [6]) | Efficacy [7] | Activity [8] | Structure (SMILES) |
| --- | --- | --- | --- | --- | --- | --- | --- | --- |
| 5.94 | 58% | 8.62 | < 5.30 | – | – | – | – | CC(=O)NCC(C)(C)[C@@H](c1ccccc1)c1ccc2c(cnn2-c2ccc(F)cc2)c1 |
| 6.91 | 39% | 8.76 | 6.14 | 44% | < 5.00 | – | – | CC(C)(CNC(=O)C(F)(F)F)[C@@H](c1ccccc1)c1ccc2c(cnn2-c2ccc(F)cc2)c1 |
| 6.41 | 55% | 7.99 | 6.60 | 66% | < 5.00 | – | – | CC(C)(CNC(=O)NCC(F)(F)F)[C@@H](c1ccccc1)c1ccc2c(cnn2-c2ccc(F)cc2)c1 |
| 7.06 | 85% | 8.85 | 6.93 | 86% | 6.30 | 58% | – | CC(C)C[C@@H](c1ccc2c(cnn2-c2ccc(F)cc2)c1)C(C)(C)CNC(=O)NCC(F)(F)F |
| 8.74 | 100% | 9.06 | 8.37 | 96% | 7.89 | 111% | – | CCS(=O)(=O)NCC(C)[C@@H](c1ccccc1)c1ccc2c(cnn2-c2ccc(F)cc2)c1 (stereo partly drawn) |
| 7.72 | 97% | 9.28 | 7.69 | 86% | 6.83 | 32% | – | CC(C)(CNS(C)(=O)=O)[C@@H](c1ccccc1)c1ccc2c(cnn2-c2ccc(F)cc2)c1 |
| 6.86 | 46% | 8.72 | 6.67 | 62% | < 5.00 | – | – | CC(C)(C)CC(=O)NCC(C)(C)[C@@H](c1ccccc1)c1ccc2c(cnn2-c2ccc(F)cc2)c1 |
| 9.18 | 105% | 8.87 | 8.28 | 97% | 7.59 | 112% | – | CC(CNS(=O)(=O)CC(F)(F)F)[C@@H](c1ccccc1)c1ccc2c(cnn2-c2ccc(F)cc2)c1 (stereo partly drawn) |
| 8.85 | 105% | 9.03 | 8.08 | 100% | 7.62 | 101% | – | CC(CNS(C)(=O)=O)[C@@H](c1ccccc1)c1ccc2c(cnn2-c2ccc(F)cc2)c1 (stereo partly drawn) |
| 7.07 | 63% | 8.82 | 6.84 | 66% | < 5.00 | – | – | CCCS(=O)(=O)NCC(C)(C)[C@@H](c1ccccc1)c1ccc2c(cnn2-c2ccc(F)cc2)c1 |
| 7.95 | 94% | 8.44 | 7.60 | 100% | 6.90 | 86% | – | CC(C)C[C@@H](c1ccc2c(cnn2-c2ccc(F)cc2)c1)C(C)(C)CNC(=O)NC(C)(C)C |
| 7.81 | 87% | 9.14 | 7.54 | 84% | 6.67 | 19% | – | CCS(=O)(=O)NCC(C)(C)[C@@H](c1ccccc1)c1ccc2c(cnn2-c2ccc(F)cc2)c1 |
| – | – | – | – | 84% | – | 52% | – | CC(CNC(=O)CC(F)(F)F)[C@@H](c1ccccc1)c1ccc2c(cnn2-c2ccc(F)cc2)c1 (single isomer, unassigned) [listing 1 of 2 here] |
| – | – | 8.62 | 8.12 | – | 7.68 | – | – | CC(CNC(=O)CC(F)(F)F)[C@@H](c1ccccc1)c1ccc2c(cnn2-c2ccc(F)cc2)c1 (stereo in doubt; 3i) [listing 1 of 2 here] |
| 7.64 | 80% | 8.70 | 7.11 | 100% | 6.40 | 25% | Active | CC(C)(C)C(=O)NCC(C)(C)[C@@H](c1ccccc1)c1ccc2c(cnn2-c2ccc(F)cc2)c1 |
| 7.42 | 96% | 8.89 | 7.21 | 101% | 6.58 | 81% | – | CC(C)C[C@@H](c1ccc2c(cnn2-c2ccc(F)cc2)c1)C(C)(C)CNC(=O)CC(F)(F)F |
| – | – | – | – | 88% | – | 102% | – | CC(CNC(=O)CC(F)(F)F)[C@@H](c1ccccc1)c1ccc2c(cnn2-c2ccc(F)cc2)c1 (stereo in doubt; 3i) [listing 2 of 2 here] |
| – | – | 8.64 | 7.28 | – | 6.43 | – | – | CC(CNC(=O)CC(F)(F)F)[C@@H](c1ccccc1)c1ccc2c(cnn2-c2ccc(F)cc2)c1 (single isomer, unassigned) [listing 2 of 2 here] |
| 7.53 | 82% | 8.94 | 7.57 | 76% | 6.58 | 19% | – | CC(C)(CNS(=O)(=O)C1CC1)[C@@H](c1ccccc1)c1ccc2c(cnn2-c2ccc(F)cc2)c1 |
| – | – | – | 5.60 | 33% | 6.01 | 100% | – | CC(C)(CNC(=O)Cc1ccccc1)[C@@H](c1ccccc1)c1ccc2c(cnn2-c2ccc(F)cc2)c1 |
